Experimental findings from publication PMC5598103 (Toxicology Reports, 2014) are described below.

Assay [1] has as its target T1, tissue non-specific alkaline phosphatase (TNAP) (Homo sapiens, UniProt P05186).
T1 sequence (P05186 18-524): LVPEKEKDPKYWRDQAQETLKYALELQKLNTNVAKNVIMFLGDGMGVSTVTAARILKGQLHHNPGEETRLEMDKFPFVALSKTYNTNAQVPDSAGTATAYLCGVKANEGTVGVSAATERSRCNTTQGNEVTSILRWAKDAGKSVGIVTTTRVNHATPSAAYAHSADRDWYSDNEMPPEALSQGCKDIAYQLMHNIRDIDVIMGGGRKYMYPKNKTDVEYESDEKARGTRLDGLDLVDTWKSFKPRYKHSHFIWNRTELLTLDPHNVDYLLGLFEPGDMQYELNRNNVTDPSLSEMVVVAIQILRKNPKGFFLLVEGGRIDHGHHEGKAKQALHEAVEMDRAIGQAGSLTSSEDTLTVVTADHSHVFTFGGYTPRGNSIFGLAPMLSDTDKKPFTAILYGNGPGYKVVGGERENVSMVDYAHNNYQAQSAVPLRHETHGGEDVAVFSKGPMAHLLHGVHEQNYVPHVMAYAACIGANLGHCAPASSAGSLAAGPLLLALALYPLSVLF
The experiment in a line: Alkaline phosphatase inhibition, spectrophotometric p-NPP assay. The conditions noted are these: for Ki: read-out: Ki ± SEM TNAP, pH 9.5, p-NPP substrate, SEM of 3 experiments. It is filed as biochemical. The method, boiled down:
(§1)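 Commercial enzyme (calf-intestinal CIAP; TNAP) diluted in pH 9.5 buffer of 50 mM Tris–HCl, 5 mM MgCl2, 0.1 mM ZnCl2 and 50% glycerol. Test compound was preincubated with enzyme in glycerol-free buffer at 37 °C for 10 min. 0.5 mM p-NPP solution was added, incubated 30 min, and p-nitrophenolate read at 405 nm. Screen at 0.1 mM used levamisole (TNAP) or L-phenylalanine (CIAP) as standards. Ki came from 3-fold serial dilutions, run in triplicate.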

Assay [2] deals with vero cells. As to the kind of experiment: Cytotoxicity by sulforhodamine B. To be noted: for Percent inhibition ± SEM at 10 μM on vero cells: up to 48 h. Format: cell-based. The method, boiled down: (§2)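 HeLa or vero cells were grown in RPMI-1640 with 2 mM L-glutamine, penicillin/streptomycin and 10% FBS at 37 °C, 5% CO2. Cells were seeded at 10^4 per well for 24 h, then exposed to 10, 1 or 0.1 μM test compound for up to 48 h, with vincristine and medium controls. Cells were fixed with cold TCA for 1 h and stained 30 min with 0.4% SRB in 1% acetic acid. Dye was solubilised in 10 mM Tris base and read at 490 nm minus 630 nm. Three experiments were run, each in triplicate.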

The test system of assay [3] is HeLa cells. As to the kind of experiment: Cytotoxicity by sulforhodamine B. It is filed as cell-based, human. To be noted: for Percent inhibition ± SEM at 0.1 μM on Hela cells / Percent inhibition ± SEM at 1 μM on Hela cells / Percent inhibition ± SEM at 10 μM on Hela cells: up to 48 h. The method, boiled down:
as §2

Assay [4] deals with calf intestine alkaline phosphatase (CIAP). As to the kind of experiment: Alkaline phosphatase inhibition, spectrophotometric p-NPP assay. Format: biochemical. To be noted: read-out: Ki ± SEM CIAP; pH 9.5, p-NPP substrate, SEM of 3 experiments. The method in brief:
as §1

(NH4)14[NaP5W30O110]·31H2O: the Ki in assay [1] was 1110 ± 36 nM. The “Percent inhibition ± SEM at 10 μM on vero cells” value in assay [2] was determined as 15 ± 6%. For the same compound, in assay [3], the “Percent inhibition ± SEM at 0.1 μM on Hela cells” value is listed as 54 ± 6%, the “Percent inhibition ± SEM at 1 μM on Hela cells” value (shortened to “Percent inhibition ± SEM at 1 μM”) stood at 62 ± 13% and the “Percent inhibition ± SEM at 10 μM on Hela cells” value worked out at 74 ± 10%. Moreover, the Ki in assay [4] worked out at 921 ± 6 nM.
On to `c1ccc([C@H]2CN3CCSC3=N2)cc1` [Levamisole, reference compound], for which the inhibition at 100 µM in assay [1] (read-out: Percent inhibition of TNAP) was 71%.
Regarding Na6[V10O28]·18H2O, the inhibitory constant (Ki) in assay [1] came to 169 ± 21 nM. Also, the “Percent inhibition ± SEM at 10 μM on vero cells” value in assay [2] is recorded as 16 ± 3%. Besides, in assay [3], the “Percent inhibition ± SEM at 0.1 μM on Hela cells” value was found to be 49 ± 11%, the “Percent inhibition ± SEM at 1 μM” value is 57 ± 13% and the “Percent inhibition ± SEM at 10 μM on Hela cells” value was 66 ± 15%. In addition, the inhibitory constant (Ki) in assay [4] was 79.1 ± 2.3 nM.
Turning to `CC[C@]1(O)C[C@H]2CN(CCc3c([nH]c4ccccc34)[C@@](C(=O)OC)(c3cc4c(cc3OC)N(C=O)[C@H]3[C@@](O)(C(=O)OC)[C@H](OC(C)=O)[C@]5(CC)C=CCN6CC[C@]43[C@@H]65)C2)C1` [VCN, vincristine, reference compound], the inhibition at 10 µM in assay [2] (Chlorocebus sabaeus, Vero, 48 h, read-out: Percent inhibition ± SEM at 10 μM on vero cells) was 10 ± 4%; in assay [3] (Homo sapiens, HeLa, 48 h, read-out: Percent inhibition ± SEM at 10 μM on Hela cells), 72 ± 7%.
As for Na6[TeW6O24]·22H2O, the Ki in assay [1] worked out at 45.4 ± 11.3 nM. Also, in assay [2], the “Percent inhibition ± SEM at 10 μM on vero cells” value is on record as 16 ± 8%. Also, in assay [3], the “Percent inhibition ± SEM at 0.1 μM on Hela cells” value is on record as 53 ± 12%, the “Percent inhibition ± SEM at 1 μM” value is recorded as 62 ± 10% and the “Percent inhibition ± SEM at 10 μM on Hela cells” value amounted to 69 ± 10%. In addition, the Ki in assay [4] turned out to be 520 ± 13 nM.
